The target in experiment [1] is Cyclin-dependent kinase 2 (Homo sapiens, UniProt P24941). As to the kind of experiment: Inhibition of CDK2.
For the next experiment, the system named is EJ. As to the kind of experiment: Cytotoxicity against EJ cells after 48 hrs. In kind it is functional. The following applies: Homo sapiens. An outline of the steps: (§1)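 Exponentially growing cells exposed to compound at various concentrations for 48 h, then cell numbers measured; concentration giving 50% growth inhibition determined; means of three experiments.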

For experiment [2], the target named is Cyclin-dependent kinase 1 (Homo sapiens, UniProt P06493). As to the kind of experiment: Inhibition of CDK1.
The test system of another experiment is HCT-116. As to the kind of experiment: Cytotoxicity against HCT116 cells after 48 hrs. In kind it is functional. The settings on record: Homo sapiens, HCT-116, 48 h. Put shortly:
as §1

The next experiment deals with SW-620. In words: Cytotoxicity against SW620 cells after 48 hrs. In kind it is functional. The following applies: Homo sapiens, SW-620, 48 h. Put shortly:
as §1

A further experiment deals with MDA-MB-468. In words: Cytotoxicity against MDA-MB-468 cells after 48 hrs. In kind it is functional. The settings on record: Homo sapiens, MDA-MB-468, 48 h. Put shortly: as §1

This passage reports IC50 and GI50 results from ChEMBL document CHEMBL1148833, “3-Hydroxychromones as cyclin-dependent kinase inhibitors: synthesis and biological evaluation” (Bioorg Med Chem Lett, 2007).

What is called IC50 is the concentration that inhibits the measured activity by half. Low values mean greater potency in that assay, high ones weaker potency in that assay. The GI50 is the concentration that inhibits growth by half.

Molecules are shown by their SMILES.

Cyclin-dependent kinase 1, sequence (P06493 whole entry): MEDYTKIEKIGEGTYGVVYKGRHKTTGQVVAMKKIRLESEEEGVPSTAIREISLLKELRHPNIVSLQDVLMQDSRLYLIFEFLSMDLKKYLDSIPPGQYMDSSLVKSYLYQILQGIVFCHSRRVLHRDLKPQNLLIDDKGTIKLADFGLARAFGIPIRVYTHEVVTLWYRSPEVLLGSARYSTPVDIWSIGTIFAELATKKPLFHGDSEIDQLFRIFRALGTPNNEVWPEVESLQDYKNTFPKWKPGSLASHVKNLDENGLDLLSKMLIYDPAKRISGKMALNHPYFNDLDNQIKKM

Consider `O=c1c(O)c(-c2ccc(O)c(O)c2)oc2ccccc12`, for which, in experiment [1], the IC50 is 4000 nM.

For `Cc1cc(N2CCCS2(=O)=O)c2oc(-c3ccc(O)c(C(F)(F)F)c3)c(O)c(=O)c2c1`, the IC50 in experiment [1] was 1700 nM; in experiment [2] it was 63 nM. Besides, the concentration for 50% growth inhibition (GI50) came to 1300 nM with EJ and 910 nM in the experiment on HCT-116.

In experiment [1], `Cc1cc(N2CCCCC2)c2oc(-c3ccc(O)c(O)c3)c(O)c(=O)c2c1` had an IC50 of 2600 nM.

Regarding `Cc1cc(N2CCCS2(=O)=O)c2oc(-c3ccc(O)cc3)c(O)c(=O)c2c1`, the concentration for 50% growth inhibition (GI50) turned out to be 270 nM in the experiment with EJ, 340 nM with HCT-116, 570 nM in the experiment on SW-620 and 620 nM in the experiment on MDA-MB-468. The same molecule returned an IC50 in experiment [2] of 450 nM.

With `Cc1cc(N2CCCS2(=O)=O)c2oc(-c3ccc(O)c(C#N)c3)c(O)c(=O)c2c1`, the IC50 in experiment [2] stood at 160 nM.

With `Cc1cc(N2CCCS2(=O)=O)c2oc(-c3ccc(O)c(Br)c3)c(O)c(=O)c2c1`, the GI50 in the experiment with EJ amounted to 64 nM; with HCT-116 it was 17 nM; in the experiment with SW-620, 52 nM; in the experiment with MDA-MB-468, 230 nM. The molecule also returned an IC50 in experiment [2] of 19 nM.

The molecule `CCN(CC)c1cc(C)cc2c(=O)c(O)c(-c3ccc(O)c(O)c3)oc12` registered an IC50 in experiment [1] of 1600 nM.

The molecule `O=c1cc(-c2ccc(O)c(O)c2)oc2c(O)c(O)ccc12` yielded an IC50 in experiment [1] of over 500000 nM.

Regarding `Cc1cc(N2CCCS2(=O)=O)c2oc(-c3ccc(O)c(O)c3)c(O)c(=O)c2c1`, the GI50 with EJ turned out to be 600 nM; in the experiment with HCT-116 it was 280 nM; in the experiment with SW-620, 900 nM; in the experiment on MDA-MB-468, 1000 nM. This molecule also displayed an IC50 in experiment [2] of 130 nM.

Consider `O=c1c(O)c(-c2ccc(O)c(O)c2)oc2cc(O)cc(O)c12` [QUERCETIN], for which the IC50 in experiment [1] was 40000 nM.

For `Cc1cc(N2CCN(C)CC2)c2oc(-c3ccc(O)c(O)c3)c(O)c(=O)c2c1`, half-maximal inhibition in experiment [1] (IC50) required 640 nM.

As for `Cc1cc(N2C(=O)CNC2=O)c2oc(-c3ccc(O)c(O)c3)c(O)c(=O)c2c1`, in experiment [1], the midpoint of inhibition, the IC50, lay at 4000 nM. This IC50 is about 6.2-fold higher than that of the molecule before.

As for `Cc1cc(N2CCCC2)c2oc(-c3ccc(O)c(O)c3)c(O)c(=O)c2c1`, in experiment [1], the midpoint of inhibition, the IC50, lay at 3000 nM.

With `O=c1cc(-c2ccc(O)c(O)c2)oc2ccccc12`, the IC50 in experiment [1] is over 500000 nM.

`Cc1cc(N2CCCC2=O)c2oc(-c3ccc(O)c(O)c3)c(O)c(=O)c2c1` yielded an IC50 in experiment [1] of 1600 nM.

In experiment [1], `O=c1cc(-c2ccc(O)c(O)c2)oc2cc(O)cc(O)c12` [LUTEOLIN] came in with an IC50 of 20000 nM.

On to `Cc1cc(N2C(=O)CN(C)C2=O)c2oc(-c3ccc(O)c(O)c3)c(O)c(=O)c2c1`, for which, in experiment [1], the IC50 is 56 nM. Also, in the experiment on EJ, the GI50 came out at 1100 nM.

Take `Cc1cc(N2C(=O)CCC2=O)c2oc(-c3ccc(O)c(O)c3)c(O)c(=O)c2c1`: the IC50 in experiment [1] worked out at 1500 nM. In the experiment on EJ, this molecule came in with a GI50 of 1200 nM.

For the molecule `Cc1cc(N2CCCS2(=O)=O)c2oc(-c3ccc(O)c(Cl)c3)c(O)c(=O)c2c1`, the figures for the IC50 in experiment [1] and in experiment [2] were 190 nM and 33 nM, respectively. In addition, the GI50 in the experiment with EJ is 65 nM; in the experiment on HCT-116 it was 37 nM; in the experiment with SW-620, 64 nM; in the experiment with MDA-MB-468 it was 180 nM.

Molecule `O=c1c(O)c(-c2ccc(O)c(O)c2)oc2cc(O)ccc12` [FISETIN] showed an IC50 in experiment [1] of 5000 nM.

In turn, `Cc1cc(N)c2oc(-c3ccc(O)c(O)c3)c(O)c(=O)c2c1` displayed an IC50 in experiment [1] of 630 nM.

`Cc1cc(N2C(=O)CCCC2=O)c2oc(-c3ccc(O)c(O)c3)c(O)c(=O)c2c1`: the IC50 in experiment [1] amounted to 4400 nM.
